Columns and labels:
Format in all cases: biochemical
rat mPGES-1 = molecular target: T1, rat mPGES-1 (Rattus norvegicus, UniProt Q9JHF3); test: Cell-free mPGES-1 assay; conditions: IC50 mPGES-1, cell-free
T1 sequence (Q9JHF3 1-153): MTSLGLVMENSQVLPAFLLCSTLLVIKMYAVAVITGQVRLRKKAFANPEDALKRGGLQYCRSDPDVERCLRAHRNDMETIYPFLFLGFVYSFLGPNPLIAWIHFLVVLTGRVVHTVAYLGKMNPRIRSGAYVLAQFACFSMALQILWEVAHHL

rat COX-1 = molecular target: T2, rat COX-1 (Rattus norvegicus, UniProt Q63921); test: Cell-free fluorometric COX-1 assay
T2 sequence (Q63921 27-602): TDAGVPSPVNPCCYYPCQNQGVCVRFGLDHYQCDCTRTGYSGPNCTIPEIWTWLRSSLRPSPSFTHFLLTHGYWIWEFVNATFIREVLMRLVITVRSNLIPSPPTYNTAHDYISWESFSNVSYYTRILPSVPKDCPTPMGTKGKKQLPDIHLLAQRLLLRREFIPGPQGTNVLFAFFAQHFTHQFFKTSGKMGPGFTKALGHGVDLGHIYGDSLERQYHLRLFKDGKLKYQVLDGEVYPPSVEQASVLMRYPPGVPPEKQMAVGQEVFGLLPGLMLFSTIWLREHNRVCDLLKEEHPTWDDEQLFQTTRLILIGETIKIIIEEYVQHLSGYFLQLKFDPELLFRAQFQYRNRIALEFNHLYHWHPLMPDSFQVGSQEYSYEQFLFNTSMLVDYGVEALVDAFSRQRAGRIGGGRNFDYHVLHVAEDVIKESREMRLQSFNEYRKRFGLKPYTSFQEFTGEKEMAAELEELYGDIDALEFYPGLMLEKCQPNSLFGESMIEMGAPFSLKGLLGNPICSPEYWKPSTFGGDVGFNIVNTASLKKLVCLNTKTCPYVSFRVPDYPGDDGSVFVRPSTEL

human COX-1 = human COX-1 (Homo sapiens, UniProt P23219); test: Cell-free fluorometric COX-1 assay
Sequence of human COX-1 (P23219 24-599): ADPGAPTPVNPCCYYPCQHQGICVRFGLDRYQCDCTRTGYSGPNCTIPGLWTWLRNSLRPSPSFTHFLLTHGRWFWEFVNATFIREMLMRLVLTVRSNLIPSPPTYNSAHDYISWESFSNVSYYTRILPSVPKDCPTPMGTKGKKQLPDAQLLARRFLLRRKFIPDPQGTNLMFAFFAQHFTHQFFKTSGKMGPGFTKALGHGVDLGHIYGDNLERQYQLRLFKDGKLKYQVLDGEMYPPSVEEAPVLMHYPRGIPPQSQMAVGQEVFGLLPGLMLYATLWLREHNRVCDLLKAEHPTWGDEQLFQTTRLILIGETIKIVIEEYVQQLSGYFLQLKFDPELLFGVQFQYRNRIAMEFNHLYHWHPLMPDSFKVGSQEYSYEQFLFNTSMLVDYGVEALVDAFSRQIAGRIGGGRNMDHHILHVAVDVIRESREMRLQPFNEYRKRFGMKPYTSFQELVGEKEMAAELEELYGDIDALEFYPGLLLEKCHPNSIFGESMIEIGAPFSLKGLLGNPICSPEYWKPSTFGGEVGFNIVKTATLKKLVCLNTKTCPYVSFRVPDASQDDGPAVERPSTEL

rat COX-2 = molecular target: T3, rat COX-2 (Rattus norvegicus, UniProt P35355); test: Cell-free fluorometric COX-2 assay
T3 sequence (P35355 18-604): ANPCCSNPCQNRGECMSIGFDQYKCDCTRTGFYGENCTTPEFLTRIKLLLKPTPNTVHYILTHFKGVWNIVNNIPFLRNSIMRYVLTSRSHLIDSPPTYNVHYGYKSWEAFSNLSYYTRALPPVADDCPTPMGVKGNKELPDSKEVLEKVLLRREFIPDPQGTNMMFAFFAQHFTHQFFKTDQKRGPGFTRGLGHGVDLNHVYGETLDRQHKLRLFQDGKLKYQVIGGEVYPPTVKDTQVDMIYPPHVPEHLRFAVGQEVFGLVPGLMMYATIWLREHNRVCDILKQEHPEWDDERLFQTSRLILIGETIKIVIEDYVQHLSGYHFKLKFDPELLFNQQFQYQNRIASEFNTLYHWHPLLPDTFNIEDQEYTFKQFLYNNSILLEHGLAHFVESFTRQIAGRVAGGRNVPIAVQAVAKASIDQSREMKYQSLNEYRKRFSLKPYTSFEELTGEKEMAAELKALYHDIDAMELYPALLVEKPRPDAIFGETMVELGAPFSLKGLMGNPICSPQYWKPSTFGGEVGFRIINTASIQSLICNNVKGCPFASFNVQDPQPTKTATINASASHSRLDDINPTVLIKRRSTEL

human mPGES-1 = molecular target: T4, human mPGES-1 (Homo sapiens, UniProt O14684); test: Cell-free mPGES-1 assay
T4 sequence (O14684 1-152): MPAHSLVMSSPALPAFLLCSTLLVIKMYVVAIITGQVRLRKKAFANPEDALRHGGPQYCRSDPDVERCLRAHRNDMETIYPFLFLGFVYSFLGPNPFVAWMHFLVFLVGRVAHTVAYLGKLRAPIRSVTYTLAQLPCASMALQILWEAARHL
Outline: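 Enzyme in 15 mM Tris-HCl pH 7.4 with 1 mM GSH, preincubated 20 min with compound (0.1–100 µM); plate held 15 min at 20°C. PGH2 (final 2.8 µM) added, 45 s at room temperature, then stopped with SnCl2 in 1N HCl. PGE2 by ELISA, in triplicate, % inhibition versus untreated. Human enzyme from E. coli or commercial; mouse enzyme from vas deferens/seminal vesicles. IC50 by four-parameter nonlinear regression.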

human 5-LOX = molecular target: T5, human 5-LOX (Homo sapiens, UniProt P09917); test: Cell-free fluorometric 5-LOX assay; conditions: IC50 5-LOX
T5 sequence (P09917 1-674): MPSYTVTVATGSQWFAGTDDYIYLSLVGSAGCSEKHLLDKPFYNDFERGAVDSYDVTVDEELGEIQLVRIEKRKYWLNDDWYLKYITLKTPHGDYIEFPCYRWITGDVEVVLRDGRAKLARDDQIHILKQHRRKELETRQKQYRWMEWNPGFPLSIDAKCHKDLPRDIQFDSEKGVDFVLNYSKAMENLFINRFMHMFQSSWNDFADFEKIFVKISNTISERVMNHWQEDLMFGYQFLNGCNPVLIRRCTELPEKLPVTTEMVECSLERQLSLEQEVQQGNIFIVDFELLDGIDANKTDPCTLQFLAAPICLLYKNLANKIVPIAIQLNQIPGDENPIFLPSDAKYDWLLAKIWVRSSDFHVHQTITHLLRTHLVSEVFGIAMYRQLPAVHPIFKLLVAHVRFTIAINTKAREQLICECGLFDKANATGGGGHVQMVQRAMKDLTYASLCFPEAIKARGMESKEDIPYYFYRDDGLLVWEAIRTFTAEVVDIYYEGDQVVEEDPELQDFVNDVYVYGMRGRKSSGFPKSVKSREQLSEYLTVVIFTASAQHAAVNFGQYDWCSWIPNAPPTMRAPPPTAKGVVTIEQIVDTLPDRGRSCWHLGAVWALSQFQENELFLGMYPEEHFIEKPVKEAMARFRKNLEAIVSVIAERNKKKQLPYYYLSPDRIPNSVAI

[1] = cell-free, rat, up to the tested range of 1 mM

IC50 (rat COX-1) | IC50 (human COX-1) | IC50 (rat COX-2) | Structure (SMILES) | IC50 (rat mPGES-1) | inhibition of COX-1 activity (rat COX-1; [1]) | inhibition of COX-1 activity (human COX-1; cell-free, human, up to the tested range of 1 mM) | inhibition of COX-2 activity (rat COX-2; [1]) | IC50 (human mPGES-1) | IC50 (human 5-LOX)
 |  |  | CC1(C)Cc2c(-c3ccccc3)c(-c3ccc(Cl)cc3)c(CC(=O)NCC(=O)O)n2C1 [LFA-9, 2-[[2-[2-(4-chlorophenyl)-6,6-dimethyl-1-phenyl-5,7-dihydropyrrolizin-3-yl]acetyl]amino]acetic acid] | 1400 nM | did not show inhibition | did not show inhibition | did not show inhibition | 870 nM | 2750 nM
1810 nM | 1650 nM | 3260 nM | CC1(C)Cc2c(-c3ccccc3)c(-c3ccc(Cl)cc3)c(CC(=O)O)n2C1 [Licofelone, reference compound] | 12300 nM |  |  |  | 14000 nM | 2130 nM

Reference: paper PMC7781011 (Journal of Inflammation Research, 2020)
